Screening results: PubChem BioAssay, Johns Hopkins Ion Channel Center
In the library only some 2.3% were active in any assay of this set; here they are far more common.
TRPC4 PAM: positive allosteric modulators of TRPC4, primary screen, cell-based, mouse TRPC4beta, HEK293 mu-opioid, Fluo-4 calcium | Short transient receptor potential channel 4 (Mus musculus), Q9QUQ5 | DAMGO EC20, Fluo-4 Ca2+ flux; active compounds read high | B-score at 10 µM | 310,000 tested, 0.42% active | AID 2227, 2009;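 active = B-score of calcium response area above 5 SD of library B-scores, with initial fluorescence ratio within 5 SD of library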;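 also: B-score of integrated fluorescence ratio over time as area under calcium response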
TRPC6 inhibitor: mouse TRPC6 channel inhibitors, primary screen, cell-based, HEK293, membrane potential dye; Short transient receptor potential channel 6 (Mus musculus), Q61143; ACh-evoked depolarization; active compounds read low; B-score at 10 µM; 310,000 tested, 1.1% active;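 active = B-score under library mean minus 3 SD, initial fluorescence not abnormally high, positive integrated signal ratio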;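 also: B-score derived from integrated fluorescence ratio over the kinetic read; more negative B-score means stronger inhibition of depolarization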
TRPC4 act: activators of mouse TRPC4 channel, primary screen, Fluo4 calcium, HEK293 TRPC4beta/mu-opioid cells | Short transient receptor potential channel 4 (Mus musculus), Q9QUQ5 | Fluo4 calcium fluorescence; active compounds read high | B-score at 10 µM | 310,000 tested, 0.49% active;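 active = B-score above 5 SD of library B-scores, and initial fluorescence ratio not above library mean plus 5 SD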;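 also: positive B-score marks a calcium rise read as TRPC4 activation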
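Assay system: HEK293 stable line with TRPC4beta plus mu-opioid receptor; schedule: 45 min room-temperature Fluo4 loading, 110 s read; technique: kinetic Fluo4 calcium fluorescence; evaluation: integrated baseline-normalised fluorescence ratio, converted to per-well B score; controls: buffer (low) and maximal DAMGO (high)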
TRPC4 inh: inhibitors of mouse TRPC4 channel, primary screen, Fluo4 calcium, HEK293 TRPC4beta/mu-opioid cells; Short transient receptor potential channel 4 (Mus musculus), Q9QUQ5; DAMGO-evoked Fluo4 calcium flux; active compounds read low; B-score at 10 µM; 300,000 tested, 0.39% active;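 active = B-score over 3 SD under the library average, no early fluorescence shift, positive overall ratio signal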
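Assay system: Stable TRPC4beta/mu-opioid receptor HEK293 cells | Reagent: DAMGO in two steps, submaximal then maximal | Compound dosing: Single concentration per test compound | Signal: Fluo4 Ca2+ flux fluorescence | Evaluation: Per-well B score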
TRPC6 act: mouse TRPC6 channel activators, primary screen, cell-based, HEK293, membrane potential dye. Short transient receptor potential channel 6 (Mus musculus), Q61143. AID 2550, 2010. HEK293-TRPC6 membrane potential dye fluorescence; active compounds read high. 310,000 tested, 0.13% active. B-score at 10 µM;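 active = B-score of the integrated fluorescence ratio above library mean plus 3 SD, and starting fluorescence ratio within library mean plus 5 SD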;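 also: higher score means more depolarization so channel activation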
HEK293 MPD ctr: parental HEK293 membrane potential modulation, confirmation, counter-screen for TRPC6 modulator project, cell-based; 2,400 tested, 51% active; membrane potential dye fluorescence; membrane potential signal change, % at 10 µM; shares compounds with TRPC6 inhibitor; AID 488924, 2010;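 active = membrane potential signal moves up or down beyond 5 SD from buffer-only wells, on both duplicate plates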
HEK293 MPD ctr 2: second check of TRPC6 modulator effects in parental HEK293 cells; membrane potential dye fluorescence; after compound, maximal acetylcholine stimulation; 2,400 tested, 14% active; shares compounds with TRPC6 inhibitor; inhibition, % at 10 µM;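 active = membrane potential signal drops by more than 5 SD from the mean control signal, in both duplicate plates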;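 also: plate controls were acetylcholine ECmax control wells for no effect and buffer only wells for full effect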
TRPC4 ctr mod: TRPC4 modulation by TRPC6 hit compounds, confirmation, selectivity assay for TRPC6 modulator project, cell-based, HEK293 TRPC4/mu-opioid, membrane potential dye, mouse; percent change from control (negative = decrease, positive = increase), % at 10 µM; membrane potential fluorescence; shares compounds with TRPC6 inhibitor; 2,400 tested, 69% active;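 active = membrane potential signal moved up or down beyond 5 SD of buffer control wells, in both duplicate plates, actives on both sides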;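 also: plate controls were assay buffer wells for no effect and DAMGO maximal-effect wells for full effect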
TRPC4/MOR inh 2: second selectivity test of TRPC6 modulators against mouse TRPC4; inhibition, % at 10 µM; AID 488928; 2,400 tested, 55% active; HEK293 TRPC4/mu-opioid, membrane potential dye fluorescence; stimulated with maximal-effect DAMGO; shares compounds with TRPC6 inhibitor;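 active = drop in membrane potential signal beyond 5 SD of the control wells in both duplicate plates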;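 also: TRPC4 counter screen for TRPC6 hits run under conditions tuned for TRPC6 not TRPC4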
TRPC6 inh conf: mouse TRPC6 channel inhibitors, confirmation, HEK293 cells, membrane potential dye, duplicate | inhibition, % at 10 µM | ACh-evoked depolarization | 3,300 tested, 43% active | shares compounds with TRPC6 inhibitor;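 active = fluorescence ratio falls more than 5 SD below the full-stimulation control mean, in both duplicate runs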;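 also: integrated fluorescence ratio of peak minus minimum over baseline after agonist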
TRPC6 act confirm: mouse TRPC6 channel activators, confirmation, HEK293 cells, membrane potential dye, duplicate | shares compounds with TRPC6 inhibitor | HEK293-TRPC6 membrane potential dye fluorescence, FDSS | activation, % at 10 µM | 2,800 tested, 11% active;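 active = ratio signal rise beyond 5 SD above unstimulated control wells' mean, seen in both duplicate runs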;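 also: plate controls were buffer EC0 wells for no effect and acetylcholine ECmax response for full effect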
An asterisk follows results filed as active.

Results for Cc1ccc(Nc2c(-c3ccccc3O)nc3cnccn23)cc1 ?
TRPC4 PAM: inactive; TRPC6 inhibitor: -6.6*; TRPC4 act: inactive; TRPC4 inh: inactive; TRPC6 act: inactive; HEK293 MPD ctr: inactive; HEK293 MPD ctr 2: inactive; TRPC4 ctr mod: -11%*; TRPC4/MOR inh 2: 68%*; TRPC6 inh conf: inactive; TRPC6 act confirm: inactive

How did Cc1ccc(NCc2nnc(SCCN3CCCCC3)n2CC2CCCO2)c(C)c1 (stereo not given) do in these assays?
TRPC4 PAM: inactive; TRPC6 inhibitor: -5.7*; TRPC4 act: inactive; TRPC4 inh: inactive; TRPC6 act: inactive; HEK293 MPD ctr: inactive; HEK293 MPD ctr 2: inactive; TRPC4 ctr mod: 16%*; TRPC4/MOR inh 2: 35%*; TRPC6 inh conf: 41%*; TRPC6 act confirm: inactive

How did CCC(C)(C)NC(=O)C(c1ccccc1)N(Cc1cccs1)C(=O)Cn1nnc2ccccc21 (stereo not given) do in these assays?
TRPC4 PAM: inactive; TRPC6 inhibitor: inactive; TRPC4 act: inactive; TRPC4 inh: inactive; TRPC6 act: 15*; HEK293 MPD ctr: 119%*; HEK293 MPD ctr 2: inactive; TRPC4 ctr mod: 34%*; TRPC4/MOR inh 2: inactive; TRPC6 inh conf: inactive; TRPC6 act confirm: 44%*

How did CCOC(=O)c1c(CSc2ccccc2)n(C)c2cc(Br)c(O)c(CN(C)C)c12 do in these assays?
TRPC4 PAM: inactive; TRPC6 inhibitor: -5.9*; TRPC4 act: inactive; TRPC4 inh: inactive; TRPC6 act: inactive; HEK293 MPD ctr: inactive; HEK293 MPD ctr 2: inactive; TRPC4 ctr mod: inactive; TRPC4/MOR inh 2: 56%*; TRPC6 inh conf: 44%*; TRPC6 act confirm: inactive

What do the screens show for `Cc1ccc(S(=O)(=O)N2CCN(C(=O)COC(=O)c3ccc(O)cc3)CC2)c(C)c1`?
TRPC4 PAM: inactive; TRPC6 inhibitor: inactive; TRPC4 act: inactive; TRPC4 inh: inactive; TRPC6 act: inactive

Results for CCC(C)[C@H](NC(=O)N1CC(=O)Nc2ccccc21)C(=O)N1CCC(C(=O)O)CC1 (stereo not given in full) ?
TRPC4 PAM: inactive; TRPC6 inhibitor: inactive; TRPC4 act: inactive; TRPC4 inh: inactive; TRPC6 act: inactive

How did Cn1c(-c2ccc3c(c2)OCO3)cnc1NCc1ccccc1Cl do in these assays?
TRPC4 PAM: inactive; TRPC6 inhibitor: -5.3*; TRPC4 act: inactive; TRPC4 inh: inactive; TRPC6 act: inactive; HEK293 MPD ctr: inactive; HEK293 MPD ctr 2: inactive; TRPC4 ctr mod: inactive; TRPC4/MOR inh 2: 68%*; TRPC6 inh conf: inactive; TRPC6 act confirm: inactive

Results for C/C(=N\NC(=O)CCC(=O)Nc1ccccc1)c1cccs1 ?
TRPC4 PAM: inactive; TRPC6 inhibitor: inactive; TRPC4 act: inactive; TRPC4 inh: inactive; TRPC6 act: inactive

How did Cc1cc(Br)cc2c1NC(=O)C2(c1c(C)n(C)n(-c2ccccc2)c1=O)c1c(C)n(C)n(-c2ccccc2)c1=O do in these assays?
TRPC4 PAM: inactive; TRPC6 inhibitor: inactive; TRPC4 act: inactive; TRPC4 inh: inactive; TRPC6 act: inactive

How did O=c1c2ccccc2sc2ccc(NCCCN3CCOCC3)cc12 do in these assays?
TRPC4 PAM: inactive; TRPC6 inhibitor: inactive; TRPC4 act: inactive; TRPC4 inh: inactive; TRPC6 act: 34*; HEK293 MPD ctr: 940%*; HEK293 MPD ctr 2: inactive; TRPC4 ctr mod: 190%*; TRPC4/MOR inh 2: 80%*; TRPC6 act confirm: 365%*

Results for CCOc1cc(/C=C/C(=O)c2ccc(OC)c(CN3CCOCC3)c2)cc(Br)c1O ?
TRPC4 PAM: inactive; TRPC6 inhibitor: inactive; TRPC4 act: inactive; TRPC4 inh: inactive; TRPC6 act: 20*; HEK293 MPD ctr: 184%*; HEK293 MPD ctr 2: inactive; TRPC4 ctr mod: 26%*; TRPC4/MOR inh 2: inactive; TRPC6 inh conf: inactive; TRPC6 act confirm: 42%*

Results for c1cncc(-c2nc(NCC3CCCO3)c3ccccc3n2)c1 (stereo not given) ?
TRPC4 PAM: inactive; TRPC6 inhibitor: inactive; TRPC4 act: inactive; TRPC4 inh: inactive; TRPC6 act: inactive

How did OC(CCN1CCCCC1)(c1ccccc1)C1CCCCC1 (stereo not given) do in these assays?
TRPC4 PAM: inactive; TRPC6 inhibitor: -5.2*; TRPC4 act: inactive; TRPC4 inh: inactive; TRPC6 act: inactive; HEK293 MPD ctr: 208%*; HEK293 MPD ctr 2: 80%*; TRPC4 ctr mod: 42%*; TRPC4/MOR inh 2: inactive; TRPC6 inh conf: 78%*

Results for CC(C)(C)N(Cc1ccccc1)C(=O)COC(=O)c1ccccc1SCC(=O)N1CCCC1 ?
TRPC4 PAM: inactive; TRPC6 inhibitor: inactive; TRPC4 act: inactive; TRPC4 inh: inactive; TRPC6 act: inactive

How did CCOc1ccc(CCNC(=O)C2CCCN(c3nn4c(=O)cc(C)nc4s3)C2)cc1OCC (stereo not given) do in these assays?
TRPC4 PAM: inactive; TRPC6 inhibitor: inactive; TRPC4 act: inactive; TRPC4 inh: inactive; TRPC6 act: inactive

What do the screens show for `Cc1nc(N2CCN(C(=O)c3cccs3)CC2)c2c3c(sc2n1)CCCC3`?
TRPC4 PAM: inactive; TRPC6 inhibitor: inactive; TRPC4 act: inactive; TRPC4 inh: inactive; TRPC6 act: inactive
